Laboratory results reported in ChEMBL document CHEMBL1151276, “Antiviral Terpenoid Constituents of Ganoderma pfeifferi” (J Nat Prod, 2005).
In brackets after ≈: the same amount, converted by molar mass. Activity calls are given as the source filed them. No cut-off for these calls is given here.

Tests used:
Format in all cases: functional, organism-based
Influenza A virus = assay: Antiviral activity against influenza A virus infected in MDCK cells
Procedure, shortened: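 Each compound (1.0 mg) was dissolved in 100 µL methanol, then in MEM, giving a 1 mg/mL stock. Compounds were tested at noncytotoxic concentrations against influenza A virus and HSV type I.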

Staphylococcus aureus = assay: Antimicrobial activity against Staphylococcus aureus ATCC 6538 at 200 ug/disk by agar diffusion method
Procedure, shortened: (§1)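 Agar diffusion per European Pharmacopoeia. Antibiotic medium No. 1 inoculated with cell suspension and poured into plates. Paper disks loaded with 200 µg substance placed on the cooled agar, then prediffused 2 h in a refrigerator. Incubation 18 h at 37 °C (C. maltosa at 27 °C). Inhibition zone diameters read at end of incubation. Penicillin G positive control.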

Escherichia coli = assay: Antimicrobial activity against Escherichia coli ATCC 11229 at 200 ug/disk by agar diffusion method; procedure, shortened: as §1
Candida maltosa = assay: Antimicrobial activity against Candida maltosa SBUG 700 at 200 ug/disk by agar diffusion method; procedure, shortened: as §1

CC(C)[C@@H](C)/C=C/[C@@H](C)[C@H]1CC[C@H]2C3=CC[C@H]4C[C@@H](O)CC[C@]4(C)[C@H]3CC[C@]12C
IC50 (Influenza A virus): 0.78 µg/mL (≈ 1.96 µM) | Activity (Staphylococcus aureus): inactive | Activity (Escherichia coli): inactive | Activity (Candida maltosa): inactive

CC(C)[C@@H](C)/C=C/[C@@H](C)[C@H]1CC[C@H]2C3=CCC4CC(=O)CC[C@]4(C)[C@H]3CC[C@]12C (stereo not given in full)
Activity (Staphylococcus aureus): inactive | Activity (Escherichia coli): inactive | Activity (Candida maltosa): inactive

CC(CC(=O)C[C@@](C)(O)C1=C[C@H](O)[C@]2(C)[C@]1(C)C(=O)C=C1[C@@]3(C)CCC(=O)C(C)(C)[C@@H]3C[C@H]3O[C@@]132)C(=O)O (stereo not given in full)
Activity (Staphylococcus aureus): inactive | Activity (Escherichia coli): inactive | Activity (Candida maltosa): inactive

NC12CC3CC(CC(C3)C1)C2.O=S(=O)(O)O [AMANTADINE SULFATE]
IC50 (Influenza A virus): 15 µg/mL

C/C(C=O)=C\CC[C@@H](C)[C@H]1CC[C@@]2(C)C3=CC[C@H]4C(C)(C)C(=O)CC[C@]4(C)C3=CC[C@]12C [GANODERAL A]
Activity (Influenza A virus): inactive

C/C(=C\CC[C@@H](C)[C@H]1CC[C@@]2(C)C3=CC[C@H]4C(C)(C)C(=O)CC[C@]4(C)C3=CC[C@]12C)CO [GANODEROL A]
Activity (Influenza A virus): inactive | Activity (Staphylococcus aureus): inactive | Activity (Escherichia coli): inactive | Activity (Candida maltosa): inactive

C/C(=C\CC[C@@H](C)[C@H]1CC[C@@]2(C)C3=C(CC[C@]12C)[C@@]1(C)CCC(=O)C(C)(C)[C@@H]1CC3=O)CO [GANODERONE A]
Activity (Influenza A virus): inactive | Activity (Staphylococcus aureus): inactive | Activity (Escherichia coli): inactive | Activity (Candida maltosa): inactive

C[C@H](CCC1OC1(C)CO)[C@H]1CC[C@@]2(C)C3=C(CC[C@]12C)[C@@]1(C)CCC(=O)C(C)(C)[C@@H]1CC3=O (stereo not given in full) [GANODERONE C]
IC50 (Influenza A virus): 2.6 µg/mL (≈ 5.52 µM)

C/C(C=O)=C\CC[C@@H](C)[C@H]1CC[C@@]2(C)C3=C(CC[C@]12C)[C@@]1(C)CCC(=O)C(C)(C)[C@@H]1CC3=O [LUCIALDEHYDE B]
IC50 (Influenza A virus): 3 µg/mL (≈ 6.63 µM) | Activity (Staphylococcus aureus): inactive | Activity (Escherichia coli): inactive | Activity (Candida maltosa): inactive
